Laboratory results from ChEMBL document CHEMBL1121835, “Synthesis and anxiolytic activity of 6-(substituted-phenyl)-1,2,4-triazolo[4,3-b]pyridazines” (J Med Chem, 1981).
The source made the active and inactive calls. No cut-off for these calls is given here.

Columns and labels:
[1] = target: T1, GABA-A receptor; anion channel (Rattus norvegicus) (UniProt O09028+P15431+P18506+P18508+P19969+P20236+P23574+P23576+P28471+P28473+P30191+P62813+P63079+P63138+Q91ZM7+Q9ES14); assay: In vitro inhibition of [3H]diazepam binding towards Benzodiazepine receptor at 1 uM; assay type: protein-complex assay
Rattus norvegicus [2] = organism: Rattus norvegicus; assay: Anxiolytic activity for protection against pentylenetetrazole-induced convulsions in experiment 1; assay type: functional
Summary of the method: (§1)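 Rats in groups of 10, food-deprived 24 h, given 4–6 graded doses of compound orally (or ip where noted). PTZ at 23 mg/kg was injected iv into the caudal vein 60 min later. Protection meant no clonic seizure lasting at least 5 s. The number protected was counted and the ED50 estimated.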

Rattus norvegicus [3] = organism: Rattus norvegicus; assay: Anxiolytic activity for protection against pentylenetetrazole-induced convulsions in experiment 2; assay type: functional; summary of the method: as §1
Rattus norvegicus [4] = organism: Rattus norvegicus; assay: Average reduction in blood pressure over control (4 rats) at 2 hr in spontaneous hypertensive rats; assay type: functional
Summary of the method: (§2)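 Conscious cannulated male Okamoto SH rats, 300–350 g, dosed po with vehicle (2% boiled starch) or compound at 1, 5, 10 and 25 mg/kg. A second po dose was given 20 h later, and pressure was recorded continuously for 4 h. The value is the mean reduction against controls at 2 and 4 h, n = 4.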

Rattus norvegicus [5] = organism: Rattus norvegicus; assay: Average reduction in blood pressure over control (4 rats) at 4 hr in spontaneous hypertensive rats; assay type: functional; summary of the method: as §2
Rattus norvegicus [6] = assay: Hypotensive activity in saline-loaded spontaneously hypertensive rats following 100 mg/kg p.o. administration.; assay type: functional; design: unit not given beside the values; details: route oral
Summary of the method: (§3)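 Male Okamoto SH rats, about 300 g, gavaged with compound suspended in 2% boiled starch, with 0.9% NaCl loading at 25 mL/kg, at 0 h. An identical dose without saline followed at 24 h. Mean arterial pressure was taken by iliac artery puncture under local lidocaine at 28 h. Values are from one to three rats.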

Rattus norvegicus [7] = assay: Hypotensive activity evaluated as mean arterial blood pressure (MABP) in saline-loaded spontaneously hypertensive rats dosed (per oral) at 25 mg/kg; assay type: functional; summary of the method: as §3
Rattus norvegicus [8] = organism: Rattus norvegicus; assay: Anxiolytic activity for protection against pentylenetetrazole-induced convulsions.; assay type: functional, organism-based; summary of the method: as §1
[9] = target: GABA-A receptor; anion channel; assay: In vitro for inhibition of [3H]diazepam towards Benzodiazepine receptor from rat; assay type: protein-complex assay
Summary of the method: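 Rat frontal cortex homogenized in ice-cold 0.32 M sucrose; crude P2 synaptosomal fraction resuspended in 50 mM Tris-HCl pH 7.4. IC50 read graphically from % inhibition vs log concentration plots.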

Rattus norvegicus [10] = assay: Compound was evaluated for anxiolytic activity for protection against pentylenetetrazole-induced convulsions; no activity at 50 mg/kg; assay type: functional, organism-based; design: dose 50 mg/kg; summary of the method: as §1
Rattus norvegicus [11] = assay: In vivo protection against pentylenetetrazole-induced convulsions in the rat.; assay type: functional; summary of the method: as §1
[12] = target: T1, GABA-A receptor; anion channel (Rattus norvegicus); assay: In vitro percent inhibition of [3H]diazepam binding to rat GABA-A benzodiazepine receptor at 1 uM; assay type: protein-complex assay
Rattus norvegicus [13] = assay: Compound was evaluated for anxiolytic activity for protection against pentylenetetrazole-induced convulsions; No activity at 50 mg/Kg; assay type: functional, organism-based; summary of the method: as §1
Rattus norvegicus [14] = assay: Compound was evaluated for anxiolytic activity for protection against pentylenetetrazole-induced convulsions administered intraperitoneally; assay type: functional; details: ip; summary of the method: as §1
Rattus norvegicus [15] = assay: Compound was evaluated for anxiolytic activity for protection against pentylenetetrazole-induced convulsions administered orally; No activity at 50 mg/Kg; assay type: functional, organism-based; summary of the method: as §1
Rattus norvegicus [16] = assay: Hypotensive activity evaluated as mean arterial blood pressure (MABP) in saline-loaded spontaneously hypertensive rats dosed (per oral) at 100 mg/kg; Toxic at 100 mg/Kg; assay type: functional, organism-based; summary of the method: as §3
Rattus norvegicus [17] = assay: Hypotensive activity evaluated as mean arterial blood pressure (MABP) in saline-loaded spontaneously hypertensive rats dosed (per oral) at 50 mg/kg; assay type: functional; summary of the method: as §3
Rattus norvegicus [18] = organism: Rattus norvegicus; assay: Effect on […] seizures at 4 hr in rat; assay type: functional
Summary of the method: (§4)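 Rats, oral dosing at three dose levels with six rats per dose; PTZ challenge (23 mg/kg iv, caudal vein) at the stated interval after dosing. Animals scored as protected if free of at least 5 s of uninterrupted clonic seizures. The median effective dose (mg/kg) is reported with its 95% confidence interval.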

Rattus norvegicus [19] = organism: Rattus norvegicus; assay: Effect on […] seizures at 5 hr in rat; assay type: functional; summary of the method: as §4
Rattus norvegicus [20] = organism: Rattus norvegicus; assay: Effect on […] seizures at 6 hr in rat; assay type: functional; summary of the method: as §4
Rattus norvegicus [21] = organism: Rattus norvegicus; assay: Effect on […] seizures at 7 hr in rat; assay type: functional; summary of the method: as §4
Rattus norvegicus [22] = organism: Rattus norvegicus; assay: Effect on […] seizures at 0.5 hr in rat; assay type: functional; summary of the method: as §4
Rattus norvegicus [23] = organism: Rattus norvegicus; assay: Effect on […] seizures at 1 hr in rat; assay type: functional; summary of the method: as §4
Rattus norvegicus [24] = organism: Rattus norvegicus; assay: Effect on […] seizures at 2 hr in rat; assay type: functional; summary of the method: as §4
Rattus norvegicus [25] = organism: Rattus norvegicus; assay: Effect on […] seizures at 3 hr in rat; assay type: functional; summary of the method: as §4
[26] = Rattus norvegicus, read-out: ED50

SMILES: Nc1cccc(-c2ccc3nncn3n2)c1
- inhibition [1]: 32%
- ED50 (Rattus norvegicus [2]; [26]): 15 mg/kg
- ED50 (Rattus norvegicus [3]): 16.6 mg/kg

SMILES: Fc1ccc(-c2ccc3nncn3n2)cc1
- inhibition [1]: 16%
- BP (Rattus norvegicus [4]): -26 mmHg
- BP (Rattus norvegicus [5]): -31 mmHg
- ED50 (Rattus norvegicus [2]; [26]): 5 mg/kg
- ED50 (Rattus norvegicus [3]): 2.2 mg/kg
- MABP (Rattus norvegicus [6]): 88
- MABP (Rattus norvegicus [7]): 123

SMILES: CCc1nnc2ccc(-c3ccc(Cl)cc3)nn12
- ED50 (Rattus norvegicus [8]): inactive
- MABP (Rattus norvegicus [6]): 141

SMILES: CC(=O)Nc1cccc(-c2ccc3nnc(C)n3n2)c1
- IC50 [9]: 633 nM
- inhibition [1]: 56%
- EC50 (Rattus norvegicus [10]): Not Active

SMILES: FC(F)(F)c1cccc(-c2ccc3nnc(C(F)(F)F)n3n2)c1
- inhibition [1]: 60%
- ED50 (Rattus norvegicus [8]): inactive

SMILES: Cc1cc2nnc(C)n2nc1-c1ccc(F)cc1
- inhibition [1]: < 10%
- ED50 (Rattus norvegicus [8]): inactive

SMILES: Cc1nnc2ccc(-c3ccccc3)nn12
- IC50 [9]: 633 nM
- inhibition [1]: 55%
- ED50 (Rattus norvegicus [2]; [26]): 2.3 mg/kg
- ED50 (Rattus norvegicus [3]): 2.9 mg/kg

SMILES: c1ccc(-c2ccc3nnc(-c4ccccc4)n3n2)cc1
- inhibition [1]: 74%
- ED50 (Rattus norvegicus [8]): inactive

SMILES: Cc1cc(-c2ccc(F)cc2)nn2c(C)nnc12
- inhibition [1]: < 10%
- ED50 (Rattus norvegicus [8]): inactive
- MABP (Rattus norvegicus [6]): 126

SMILES: Cc1cc2nncn2nc1-c1ccc(F)cc1
- ED50 (Rattus norvegicus [8]): inactive
- MABP (Rattus norvegicus [6]): 105

SMILES: Cc1cccc(-c2ccc3nnc(C)n3n2)c1
- inhibition [1]: 68%
- ED50 (Rattus norvegicus [11]): ~50 mg/kg

SMILES: Cc1nnc2ccc(-c3cccc(N)c3)nn12
- IC50 [9]: 510 nM
- inhibition [1]: 60%
- inhibition [12]: 58%
- ED50 (Rattus norvegicus [11]): 12 mg/kg

SMILES: c1ccc(-c2ccc3nncn3n2)cc1
- inhibition [1]: 23%
- ED50 (Rattus norvegicus [2]; [26]): 9 mg/kg
- ED50 (Rattus norvegicus [3]): 4.8 mg/kg

SMILES: FC(F)(F)c1cccc(-c2ccc3nnc(CCl)n3n2)c1
- IC50 [9]: 391 nM
- inhibition [1]: 67%
- ED50 (Rattus norvegicus [13]): inactive

SMILES: COc1cccc(-c2ccc3nncn3n2)c1
- inhibition [1]: 34%
- inhibition [12]: 29%
- ED50 (Rattus norvegicus [14]): 50 mg/kg

SMILES: Cc1nnc2ccc(-c3cccc(F)c3)nn12
- IC50 [9]: 1200 nM
- inhibition [1]: 47%
- inhibition [12]: 43%
- ED50 (Rattus norvegicus [11]): 3.1 mg/kg

SMILES: COc1cccc(-c2ccc3nnc(C)n3n2)c1
- IC50 [9]: 309 nM
- inhibition [1]: 74%

SMILES: Cc1nnc2ccc(-c3ccccc3Cl)nn12
- inhibition [1]: < 10%
- ED50 (Rattus norvegicus [11]): 14 mg/kg
- MABP (Rattus norvegicus [6]): 123

SMILES: Cc1nnc2ccc(-c3cccc([N+](=O)[O-])c3)nn12
- inhibition [1]: 53%
- ED50 (Rattus norvegicus [11]): 11.6 mg/kg

SMILES: Cc1cc2nnc(C)n2nc1-c1cccc(C(F)(F)F)c1
- inhibition [1]: 26%
- ED50 (Rattus norvegicus [11]): 13.8 mg/kg
- MABP (Rattus norvegicus [6]): 129

SMILES: Cc1nnc2ccc(-c3ccc(F)cc3)nn12
- IC50 [9]: 589 nM
- inhibition [1]: 65%
- inhibition [12]: 64%
- ED50 (Rattus norvegicus [2]): 2 mg/kg
- ED50 (Rattus norvegicus [2]; [26]): 3.4 mg/kg

SMILES: CCCC(C)(COC(N)=O)COC(N)=O
- inhibition [1]: 1.8%

SMILES: Cc1nnc2ccc(-c3ccc(C(F)(F)F)cc3)nn12
- inhibition [1]: 17%
- ED50 (Rattus norvegicus [15]): inactive
- ED50 (Rattus norvegicus [14]): 15 mg/kg
- MABP (Rattus norvegicus [16]): Toxic
- MABP (Rattus norvegicus [7]): 157
- MABP (Rattus norvegicus [17]): 123

SMILES: Cc1nnc2ccc(-c3cccc(C(F)(F)F)c3)nn12 [CI-218872]
- IC50 [9]: 116 nM
- inhibition [1]: 77%
- ED50 (Rattus norvegicus [18]): 1.8 mg/kg
- ED50 (Rattus norvegicus [19]): 1.7 mg/kg
- ED50 (Rattus norvegicus [20]): 2 mg/kg
- ED50 (Rattus norvegicus [21]): 2.5 mg/kg
- ED50 (Rattus norvegicus [22]): 0.5 mg/kg
- ED50 (Rattus norvegicus [23]): 0.6 mg/kg
- ED50 (Rattus norvegicus [24]): 0.7 mg/kg
- ED50 (Rattus norvegicus [25]): 1 mg/kg
- ED50 (Rattus norvegicus [2]; [26]): 1.7 mg/kg
- ED50 (Rattus norvegicus [3]): 1.1 mg/kg

SMILES: CCc1nnc2ccc(-c3cccc(C(F)(F)F)c3)nn12
- IC50 [9]: 280 nM
- inhibition [1]: 73%
- ED50 (Rattus norvegicus [11]): 24 mg/kg

SMILES: Cc1nnc2ccc(-c3cccc(Cl)c3)nn12
- IC50 [9]: 709 nM
- inhibition [1]: 60%
- inhibition [12]: 61%
- ED50 (Rattus norvegicus [2]; [26]): 8 mg/kg
- ED50 (Rattus norvegicus [3]): 4.8 mg/kg

SMILES: Cl.NNc1nncc2ccccc12 [HYDRALAZINE HYDROCHLORIDE]
- MABP (Rattus norvegicus [7]): 82

SMILES: FC(F)(F)c1nnc2ccc(-c3ccccc3)nn12
- ED50 (Rattus norvegicus [2]; [26]): 15 mg/kg
- ED50 (Rattus norvegicus [3]): 18 mg/kg

SMILES: FC(F)(F)c1ccc(-c2ccc3nncn3n2)cc1
- inhibition [1]: 21%
- BP (Rattus norvegicus [4]): -15 mmHg
- BP (Rattus norvegicus [5]): -12 mmHg
- ED50 (Rattus norvegicus [11]): 5.8 mg/kg
- MABP (Rattus norvegicus [6]): 85
- MABP (Rattus norvegicus [7]): 136

SMILES: CCCc1nnc2ccc(-c3ccccc3)nn12
- inhibition [1]: 38%
- MABP (Rattus norvegicus [6]): 110
- MABP (Rattus norvegicus [7]): 145

SMILES: Cc1cccc(-c2ccc3nncn3n2)c1
- ED50 (Rattus norvegicus [11]): ~50 mg/kg
